Experimental data from ChEMBL document CHEMBL4513216, “Probing the Open Global Health Chemical Diversity Library for Multistage-Active Starting Points for Next-Generation Antimalarials” (ACS Infect Dis, 2020).

Assay: Toxicity liver stage against HepG2, at 10uM
Format: cell-based
Set-up: test concentration 10 uM, cell line HepG2-A16-CD81EGFP
Conditions: human, HepG2-A16-CD81EGFP cells; read-out: INHIBITION
In short: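 Uninfected HepG2-A16-CD81EGFP cells, 3 × 10^3 per well, 1536-well, plated on prespotted compound at 10 μM final, parasite-free screening media added to match infected plates; puromycin 10 μM positive, DMSO 0.5% negative; run in parallel with 48 h PbLuc assay at 37 °C, 5% CO2; viability by CellTiter-Glo luminescence, normalized to controls.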

Structure (SMILES) | cytotoxicity at 10 µM [%]
N#Cc1c2n(c3c(N)ncnc13)CCCCC2 | 15.1
COCCOc1ncccc1CNC(=O)N1CCOCC1 | -43.8
CCNC(=O)N[C@H]1C[C@@H](Cc2cc(CN3CCCCC3)on2)C1(C)C | -5.46
O=c1c(NCCCO)c(N2CCN(c3ccccc3)CC2)c1=O | -3.66
COc1ccc2nnc(CCCC(=O)NCc3ccccc3)n2n1 | -4.1
COc1cccc(OCC(=O)N2CCCSCC2CN2CCOCC2)c1 (stereo unspecified) | 4.01
COC(=O)c1cc(OC)c(OC)cc1N(C)S(C)(=O)=O | 7.43
O=C(c1ccoc1)N1CC[C@H]2[C@H]1CCN2S(=O)(=O)C1CC1 | -139
CCOc1ccc(C2SCC(=O)Nc3c2c(=O)[nH]n3C(C)C)cc1 (stereo unspecified) | 8.68
CCN(Cc1nonc1C)C(=O)Cn1nc(C(F)(F)F)cc1C | 0.7
CCN(CC)CCNc1nc(C(C)C)nc2c(C)nn(CC)c12 | 8.99
CCN(CC)c1nc(C)cc(C(=O)Nc2ccc(Br)cc2)n1 | 6.46
Cc1ccn(-c2ccnc(N3CCN(c4ncccn4)CC3)n2)n1 | 13.4
Cc1ccc(OCCCNC(=O)C2(C)CC(=O)N3C=CC=CC3=N2)cc1 (stereo unspecified) | 0.343
Cc1cc(N(C)C)nc(C2COCCN2Cc2cc(C)on2)n1 (stereo unspecified) | -3.55
O=C(c1cnco1)N1CCC(Cc2cccc3ncccc23)CC1 | 6.79
CN(CCc1ccncc1)Cc1c(C2CCCC2)[nH]c2ncccc12 | 1.46
O=C(CCn1cccn1)N1CCC(c2nnc(-c3ccccn3)o2)CC1 | 0.125
Cc1cc(N(C)C)nc(C2(C)CCCNC2)n1 (stereo unspecified) | 1.03
COCC(=O)N1CCC(c2cc(N(C)C)cc(C)n2)CC1 | 8.6
CCCN(C(=O)c1cnc(C)cn1)c1nc2c(s1)CCc1c-2cnn1C | -28
COc1cc(CN2CC[C@@]3(CCCO3)[C@@H](O)C2)ccc1F | -3.14
Cc1c[nH]nc1C1CCN(S(=O)(=O)N(C)C)CC1 | 0.462

Structure (SMILES) | cytotoxicity at 10 µM [%]
Cc1cnc(CN2CCCCC2c2nc(-c3ccccc3)no2)cn1 (stereo unspecified) | -42
CN(CC(=O)NCC(F)(F)F)Cc1cccc2c1OCCO2 | -18.7
CC(OCC1CC1)C(=O)Nc1nccn1Cc1ccccc1 (stereo unspecified) | -6.79
Cc1cc(C(=O)NC(C)Cc2ccc(N(C)C)cc2)n(C)n1 (stereo unspecified) | 1.19
CCCS(=O)(=O)N1CCCC(c2nc(-c3ccccc3)c[nH]2)C1 (stereo unspecified) | 16.2
CC(O)CN(C)C(=O)CCNC(=O)OC(C)(C)C (stereo unspecified) | -5.32
Cn1cc(CN2CCS(=O)(=O)C(C)(C)C2)cn1 | 0.512
CN(CCc1ccccn1)C(=O)Nc1cccnc1N1CCCC1 | -27.2
CC1CCC(NS(=O)(=O)CC(=O)NC(C2CC2)C2CC2)CC1 (stereo unspecified) | -2.8
CNc1snc(C)c1C(=O)NC(C)CC(=O)c1cccs1 (stereo unspecified) | -0.227
COC(=O)C(O)C1CCN(CCc2ccncc2)CC1 (stereo unspecified) | 11.8
C1CCC(CSc2nnnn2C2CC2)OC1 (stereo unspecified) | 5.29
COc1ccc(CCNC(=O)C(C)Nc2cc(C)ccc2C)cc1 (stereo unspecified) | -5.71
CCN(CC1CN(Cc2c(C)noc2C)CCO1)c1cccnn1 (stereo unspecified) | -7.99
O=C(NCc1nnc2n1CCCCC2)N(Cc1ccccn1)C1CC1 | 2.46
CC(O)(CNC(=O)NCc1cccc(-n2cncn2)c1)c1ccco1 (stereo unspecified) | 15
O=C(NCc1nccn1CCc1ccccc1)NCC1CCC1 | 4.7
Cc1cnc(CN2CC=C(c3c[nH]c4ncccc34)CC2)o1 | 25
CC(CC(=O)NCCNS(C)(=O)=O)C1CCCCC1 (stereo unspecified) | 6.43
Cc1nc(C2CCCN2Cc2cc(Cl)c3c(c2)OCO3)no1 (stereo unspecified) | 7.51
CN(C)CCNC(=O)Nc1cccc(C[S+]([O-])Cc2ccccc2)c1 (stereo unspecified) | 6.59
CCN(C(=O)CN(Cc1cccc(O)c1)C1CCC(O)CC1)C1CC1 (stereo unspecified) | 1.31
Cc1occc1CN(C)C(=O)Nc1ccc(=O)n(C)c1 | -53.5

Structure (SMILES) | cytotoxicity at 10 µM [%]
Cc1ccc(CNC(=O)c2c[nH]nc2NC(=O)C2COCCO2)cc1 (stereo unspecified) | -9.95
Cc1cc(NCc2cccc(C#N)c2)ccc1Br | 7.99
CC(C)(NC(=O)Cc1ccccc1F)C(C)(C)C(=O)O | -9.1
CCN(C(=O)COC)C(c1ccc(Cl)cc1)c1ccccn1 (stereo unspecified) | -9.7
COc1ccccc1C(C)CC(=O)N1CC[C@H](O)C1 (stereo partly specified) | -55.7
Cc1cccc(C2(NCCCS(C)(=O)=O)CCCC2)c1 | 1.3
OC(CNC1CCSCC1)c1cccc(OCc2ccccc2)c1 (stereo unspecified) | 8.22
CN(C)C(=O)CN1CCO[C@H]2CN(Cc3cccc(F)c3)C[C@H]21 | -97.2
Cc1noc([C@@]23CCO[C@@H]2CCN(S(=O)(=O)c2cccnc2)C3)n1 | -103
c1ccn(Cc2nnc3n2CCCN(c2cnccn2)C3)c1 | -2.2
CCN1CCC2(CC1)CC(NC(=O)c1c[nH]cn1)c1ccccc1O2 (stereo unspecified) | -103
Cc1cccc(-c2nnn3c2COC(CNS(=O)(=O)C2CC2)C3)c1 (stereo unspecified) | -110
CN1CCN(c2ncnc3c2c(C(=O)NC2CC2)c2ccccn23)CC1 | 3.34
COCCN1C[C@H]2[C@@H](C1)N(C(=O)c1cccs1)CC[C@H]2OC | -2.03
CC(C)c1nnsc1CNC(=O)C1CCN(C(=O)C2CCC2)CC1 | -2.75
Cn1ccnc1CN(CCO)C(=O)c1cc2ccccc2o1 | 3.42
CNc1ccnc(NCCSc2nccn2C)n1 | -42.6
CNc1nc(C(=O)N2CCCC(COc3ccc(F)cc3)C2)cs1 (stereo unspecified) | 8.35
CCCc1nnc2sc(C3CCN(C4CCN(C)CC4)CC3)nn12 | -10.6
COc1cc(C#N)ccc1OC12CCCN(CC1)C2 (stereo unspecified) | -19.1
Cc1nc(CCN(C)C(=O)CN2C(=O)OC[C@@H]2c2ccccc2)no1 | -42.2
CC(=O)N1CCN(Cc2c(C)ccc3ccccc23)CC(O)C1 (stereo unspecified) | 11.8
COCCN(Cc1cccnc1)c1nc(C)nc2oc(C)nc12 | -44.1

Structure (SMILES) | cytotoxicity at 10 µM [%]
CO[C@H]1C[C@@H](O)C12CCN(CCOc1ccc(Cl)cc1)CC2 | -9.66
N[C@@H]1c2ccccc2C2(CCN(c3cnc4ccccc4n3)CC2)[C@H]1O | -2.45
Cc1nc2c(c(N3CCCC(CO)C3)n1)CCN(Cc1ccco1)CC2 (stereo unspecified) | -0.044
Cn1c(N2CCOCC2)nc2cc(C(=O)N3CCC(O)(CO)C3)ccc21 (stereo unspecified) | -4.62
Cc1nc(CN2CC[C@@H]3[C@@H](CCC(=O)N3CCc3c[nH]cn3)C2)co1 | 2.62
CCn1cnnc1CN(C)Cc1c[nH]nc1-c1ccc(F)cc1 | -2.59
N#CC1CCCN(C(=O)Cn2ncc(N3CCCC3)cc2=O)C1 (stereo unspecified) | -6.36
CC1=CC(C)(C)N(CN2C(=O)c3ccccc3C2=O)c2ccccc21 | 5.82
CCOc1cccc(CN(Cc2cnn(C)c2)CC(C)C)c1O | -7
CC(C)Cc1cc(CNC(=O)c2cccc3c2NCCC3)no1 | -50.7
CC(C)c1cc(NCC2(CO)CCCC2)ncn1 | 11.9
CCn1c(CC2CCN(C(=O)c3ccnn3C)CC2)n[nH]c1=O | -51.1
CN(CCCc1nccn1C)C(=O)C1COc2ccccc2C1 (stereo unspecified) | -9.1
c1cncc(CN(CCCn2ccnc2)CC2CCOC2)c1 (stereo unspecified) | 1.79
Cc1nn(C)c(C)c1C(C(=O)O)N1CC=C(c2ccccc2)CC1 (stereo unspecified) | -2.11
c1cc2ccc(N3CCN(Cc4ccc5c(c4)OCO5)CC3)nc2[nH]1 | -6.07
CN1N=C(C(=O)N2CCCC(CCc3ccccc3F)C2)CCC1=O (stereo unspecified) | -6.67
CCc1nnc(N2C[C@@H](NC(C)=O)[C@H](c3ccc(C)o3)C2)s1 | -54.5
CN(C(=O)c1cccc(NCC(=O)O)c1)C(C1CC1)C1CC1 | 5.01
Cc1cc(NC(=O)CCn2cncn2)no1 | 2.89
c1coc(CN2CCn3c(nc4ccccc43)C2)c1 | 21.8
Cn1ncc2c(NCCCOc3cccnc3)nc(C3CCCC3)nc21 | 2.94
CN1CCN(c2cc(CCNC(=O)C3CCC3)nc(C3CC3)n2)CC1 | 0.462

Structure (SMILES) | cytotoxicity at 10 µM [%]
Cc1ncncc1C(=O)Nc1cnn(CC(=O)NC2CCCC2)c1 | 4.88
Cc1cncc(C(=O)NCCSCc2cccs2)c1 | -6.48
Cc1cc(C)n(CC2CCCN2CCc2ccccn2)n1 (stereo unspecified) | -8.01
Cc1nc(CN(C)C2CCN(Cc3sc(C)nc3C)C2)no1 (stereo unspecified) | -8.99
CNS(=O)(=O)c1ccc(C(=O)N2CCCC2Cc2ccccc2)o1 (stereo unspecified) | -8.53
CCOCCN1CCN(Cc2cccc(C(=O)N(C)C)c2)CC1 | -13.5
CC(C)(NCC(=O)NCCC#N)c1ccc2c(c1)OCCO2 | -4.03
CN(C)c1ccc(CCNC(=O)NCc2ccc(N(C)C)nc2)cc1 | -11.2
CCOc1ncccc1NC(=O)NC1CCN(S(C)(=O)=O)CC1 | -7.96
Cn1c(CN2CCOC(c3nc(C(C)(C)C)n[nH]3)C2)nnc1C1CC1 (stereo unspecified) | 5.37
Cc1ncc(CN2CCCC2)c2cc(C(=O)c3ccc(Br)cc3)oc12 | 1.46
Cc1cc(CN2C[C@H](OCC3CCOCC3)[C@H]3COC[C@H]32)oc1C | 6.88
c1cnc(N2CCOCC3(C2)CN(c2nccs2)CCO3)nc1 (stereo unspecified) | -104
Cn1cc(CNC2CC3(CCN(S(C)(=O)=O)CC3)c3ccccc32)cn1 (stereo unspecified) | -110
Cc1ccc(C(=O)N2CCc3c(CN4CCCC4)nn(C)c3C2)cc1C | -4.86
CCc1ccc(CN2CC[C@@H]3NC(=O)CC[C@@H]32)o1 | 3.06
c1ccc(N2CCCC3(CCN(Cc4cccs4)C3)C2)nc1 (stereo unspecified) | 12.7
CCCn1cc2nc(N3CCCC3)[nH]cc-2c1=O | 2.13
CC(C)c1nnc(N2C[C@H]3CC[C@@H](C2)N(CC2CCC2)C3)s1 | -7.38
